Source: PubChem BioAssay
Sampled rows, rich in hits. Any-hit rate of the full collection: about 4.9%.
NF-kB neuron act: NF-kB expression increase, human neuronal cells; NF-kB reporter expression; stronger effect = higher value; 1.6% of 190,000 active; fold change at 12.5 µM; in the data active = fold change above about 3.3
STAT1 activator: STAT1 signaling activation. NIH 3T3 STAT1-luciferase reporter, IFN-gamma, luminescence; 100% = IFN-gamma alone, no compound. AID 932. 2.6% of 200,000 active. activation (% of control), % at 5.5 µM;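 active = activation above the screen-wide mean activation plus 3 SD, cut at about 130% in these data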
STAT1 inh: inhibitors of IFN-gamma induced STAT1 signaling; NIH 3T3 STAT1-luciferase reporter, luminescence; inhibition, % at 5.5 µM; 0.35% of 200,000 active; AID 920;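 active = inhibition above a set limit, the mean inhibition across all tested compounds plus 3 SD, cut at about 34% in these data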
STAT3 act: activators of IL-6 induced STAT3 signaling; activation (% of control), % at 5.6 µM; U3A cells, IL-6 STAT3-luciferase reporter, luminescence; 100% = signal with IL-6 EC80 alone; 0.91% of 190,000 active;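 active = activation above the screen-wide mean of compound activation plus 3 SD, cut at about 130% in these data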
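System – human U3A cells carrying STAT3-luciferase construct · Probe or stimulus – Interleukin-6, 33 ng/mL · Schedule – compound 1 h, then IL-6 6 h at 37 °C · Signal – luminescence from STAT3-driven luciferase reporter · Evaluation – percent of IL-6-only median luminescence · Benchmarks – IL-6-only high control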
APP 5'UTR act: activates APP 5'UTR luciferase reporter. SH-SY5Y APP 5'UTR luciferase reporter, luminescence; zero percent = DMSO vehicle wells. activation, % at 2 µM. 1% of 190,000 active;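 active = activation above a set limit, based on mean plus 3 SD of controls, cut at about 140% in these data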
STAT3 inh: STAT3 signaling inhibition | AID 862 | U3A cells, IL-6 STAT3-luciferase reporter, luminescence; host cell line lacks STAT1 | inhibition, % at 5.5 µM | 0.89% of 190,000 active;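 active = inhibition above the mean inhibition across all screened compounds plus 3 SD, cut at about 44% in these data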
Numbers stand for hits.

For CC(=O)N(C)c1ccc(NC(=S)Nc2ccccc2)cc1 the results were NF-kB neuron act inactive, STAT1 activator inactive, STAT1 inh inactive, STAT3 act inactive, APP 5'UTR act inactive and STAT3 inh inactive.
Screening Cc1cccnc1NC(=S)Nc1ccc(F)cc1F returned NF-kB neuron act inactive, STAT1 activator inactive, STAT1 inh inactive, STAT3 act inactive, APP 5'UTR act inactive and STAT3 inh inactive.
For Cc1ccc(NC(=O)c2cc(-c3cccs3)on2)cc1 the results were NF-kB neuron act inactive, STAT1 activator 130, STAT1 inh inactive, STAT3 act inactive, APP 5'UTR act inactive and STAT3 inh inactive.
CC1(C)CC(=O)C(N=Nc2cc3c(cc2[N+](=O)[O-])OCCO3)=C(O)C1 was read as NF-kB neuron act inactive, STAT1 activator inactive, STAT1 inh inactive, STAT3 act inactive, APP 5'UTR act inactive and STAT3 inh inactive.
`Cc1ccc2nc3ccc(N4CCCCCCC4)nn3c(=O)c2c1` gave NF-kB neuron act inactive, STAT1 activator 143.6, STAT1 inh inactive, STAT3 act inactive, APP 5'UTR act inactive and STAT3 inh inactive.
CC(=O)c1cccc(CN2CCN(CC(C)C)C(CCO)C2)c1 (configuration not stated) was read as NF-kB neuron act inactive, STAT1 activator inactive, STAT1 inh inactive, STAT3 act inactive, APP 5'UTR act inactive and STAT3 inh inactive.
`N#Cc1ccccc1NC(=O)C1SC(=Nc2ccccc2)C(C(=O)Nc2ccc(Cl)cc2)=C1N` (configuration not stated) gave NF-kB neuron act inactive, STAT1 activator inactive, STAT1 inh 55, STAT3 act inactive, APP 5'UTR act inactive and STAT3 inh 54.
Screening Clc1ccc(-c2nc3ccccn3c2CN2CCCCC2)cc1 returned NF-kB neuron act inactive, STAT1 activator inactive, STAT1 inh inactive, STAT3 act inactive, APP 5'UTR act inactive and STAT3 inh 45.7.
`Cc1nn(-c2ccccc2C(=O)O)c(=O)c2ccccc12` gave NF-kB neuron act inactive, STAT1 activator inactive, STAT1 inh inactive, STAT3 act inactive, APP 5'UTR act inactive and STAT3 inh inactive.
`O=C(NC(=S)Nc1nc2ccccc2s1)c1ccco1` gave NF-kB neuron act inactive, STAT1 activator 130, STAT1 inh inactive, STAT3 act 146, APP 5'UTR act 143 and STAT3 inh inactive.
`Cc1ccc(NC(=O)CCC(=O)N/N=C/c2cccs2)cc1` gave NF-kB neuron act inactive, STAT1 activator inactive, STAT1 inh inactive, STAT3 act inactive, APP 5'UTR act inactive and STAT3 inh inactive.
CC1CCCC/C1=N\NC(=S)Nc1ccccc1 (configuration not stated) was read as NF-kB neuron act inactive, STAT1 activator inactive, STAT1 inh inactive, STAT3 act inactive, APP 5'UTR act 174.9 and STAT3 inh inactive.
Screening N/C(=N\OC(=O)COc1ccc(Cl)cc1Cl)c1ccccn1 returned NF-kB neuron act 5.2, STAT1 activator inactive, STAT1 inh inactive, STAT3 act inactive, APP 5'UTR act inactive and STAT3 inh inactive.
COc1ccc2cc(C(=O)NCc3ccco3)c(=Nc3ccc(C(=O)O)cc3)oc2c1 was read as NF-kB neuron act inactive, STAT1 activator inactive, STAT1 inh inactive, STAT3 act inactive, APP 5'UTR act inactive and STAT3 inh inactive.
`CC(=O)Nc1cccc(CNCc2cccc(NC(C)=O)c2)c1` gave NF-kB neuron act inactive, STAT1 activator inactive, STAT1 inh inactive, STAT3 act inactive, APP 5'UTR act inactive and STAT3 inh inactive.
For O=C(NC1CC1)c1ccc(C2SCC(=O)N2Cc2ccccc2)cc1 (configuration not stated) the results were STAT1 activator inactive, STAT1 inh inactive, STAT3 act inactive, APP 5'UTR act inactive and STAT3 inh inactive.
For Cc1cccc(/C=C2\CCC(=C3SCCCS3)C2=O)c1 the results were NF-kB neuron act inactive, STAT1 activator inactive, STAT1 inh inactive, STAT3 act inactive, APP 5'UTR act 171.9 and STAT3 inh inactive.
For Cc1ccc(NC(=S)N=Nc2c(O)[nH]c3ccccc23)cc1 the results were NF-kB neuron act inactive, STAT1 activator inactive, STAT1 inh inactive, STAT3 act inactive, APP 5'UTR act inactive and STAT3 inh inactive.
For Cc1ccc(C2=C/C(=C/c3cccs3)C(=O)O2)cc1 the results were NF-kB neuron act inactive, STAT1 activator inactive, STAT1 inh inactive, STAT3 act inactive, APP 5'UTR act inactive and STAT3 inh inactive.
Screening COc1ccccc1OCCn1c(=O)n(C)c2ccccc21 returned NF-kB neuron act inactive, STAT1 activator inactive, STAT1 inh inactive, STAT3 act inactive, APP 5'UTR act inactive and STAT3 inh inactive.
CN(C)CCCN(C(=O)/C=C/c1cccs1)c1nc2c(F)cccc2s1 was read as NF-kB neuron act 5.4, STAT1 activator inactive, STAT1 inh inactive, STAT3 act inactive, APP 5'UTR act inactive and STAT3 inh inactive.
For Cc1cc(C(=O)Nc2sc3c(c2C#N)CCC(C)C3)no1 (configuration not stated) the results were NF-kB neuron act inactive, STAT1 activator 139, STAT1 inh inactive, STAT3 act inactive, APP 5'UTR act inactive and STAT3 inh inactive.
`O=C(Nc1ccc(F)c(F)c1)c1cnc(-c2ccccc2)nc1-c1ccccc1` gave NF-kB neuron act inactive, STAT1 activator inactive, STAT1 inh inactive, STAT3 act inactive, APP 5'UTR act inactive and STAT3 inh inactive.
Screening Cc1cc(C)nc(Oc2ccc(Br)cc2Br)n1 returned NF-kB neuron act inactive, STAT1 activator 142.0, STAT1 inh inactive, STAT3 act inactive, APP 5'UTR act inactive and STAT3 inh inactive.
CCOc1ccc(NC(=O)c2ccccc2O)cc1 was read as NF-kB neuron act 6.3, STAT1 activator inactive, STAT1 inh inactive, STAT3 act inactive, APP 5'UTR act inactive and STAT3 inh inactive.
Screening CC(C)(C)OC(=O)N1CCC[C@H]1C(=O)NCc1ccc(Cl)cc1Cl returned NF-kB neuron act inactive, STAT1 activator inactive, STAT1 inh inactive, STAT3 act inactive, APP 5'UTR act inactive and STAT3 inh inactive.
Screening Cc1ccc(SCc2cc(=O)n3ccsc3n2)c(C)c1 returned NF-kB neuron act inactive, STAT1 activator 134, STAT1 inh inactive, STAT3 act inactive, APP 5'UTR act inactive and STAT3 inh inactive.
Screening Cc1nn(C)cc1CN(C)C(=O)c1cc(-c2ccccc2)nc2ccc(Br)cc12 returned NF-kB neuron act inactive, STAT1 activator inactive, STAT1 inh inactive, STAT3 act inactive, APP 5'UTR act inactive and STAT3 inh inactive.
Cc1ccc(-c2nc3ccccn3c2C=O)cc1 was read as NF-kB neuron act inactive, STAT1 activator 132, STAT1 inh inactive, STAT3 act inactive, APP 5'UTR act inactive and STAT3 inh inactive.
For CC(C)(C)c1csc(NC(=O)c2cccs2)n1 the results were NF-kB neuron act inactive, STAT1 activator 130.2, STAT1 inh inactive, STAT3 act inactive, APP 5'UTR act inactive and STAT3 inh inactive.
